In brackets after ≈: the same amount, converted by molar mass.
Columns and labels:
Trichosporon beigelii [1] = assay: Antifungal activity against Trichosporon beigelii 1188 after 48 hrs by broth microdilution method; format: functional; settings: Trichosporon beigelii, 1188, 48 h
Escherichia coli [2] = assay: Antibacterial activity against Escherichia coli CCM 4517 after 48 hrs by broth microdilution method; format: functional; settings: CCM 4517, 48 h
Outline: (§1)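 Broth microdilution following […], with twofold compound dilutions in Mueller-Hinton bouillon. Incubated 24 and 48 h at 35 °C in the dark in a humid atmosphere. MIC (IC80) was taken as ≥80% growth reduction versus control, read visually and photometrically.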

Klebsiella pneumoniae [3] = assay: Antibacterial activity against Klebsiella pneumoniae D11750/08 after 24 hrs by broth microdilution method; format: functional; settings: D11750/08, 24 h; outline: as §1
Mycobacterium kansasii [4] = assay: Antimycobacterial activity against Mycobacterium kansasii 235/80 after 14 days by micromethod; format: functional; settings: 235/80, 336 h
Outline: (§2)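 Micromethod in Sula semisynthetic medium, with compounds added as DMSO solutions at 1000, 500, 250, 125, 62, 32, 16, 8, 4, 2, 1, 0.5, 0.25. Inoculum dilutions: H37Rv 10^-3; M. avium 330/88 10^-5; M. kansasii 235/80 10^-4; M. kansasii 6509/96 10^-5. Incubated at 37 °C, read at 14 and 21 days, and at 7 days for M. kansasii. MIC was the lowest concentration inhibiting growth.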

Staphylococcus aureus [5] = assay: Antibacterial activity against Staphylococcus aureus CCM 4516/08 after 24 hrs by broth microdilution method; format: functional; settings: CCM 4516/08, 24 h; outline: as §1
Klebsiella pneumoniae [6] = assay: Antibacterial activity against Klebsiella pneumoniae D11750/08 after 48 hrs by broth microdilution method; format: functional; settings: D11750/08, 48 h; outline: as §1
Mycobacterium avium [7] = assay: Antimycobacterial activity against multidrug-resistant Mycobacterium avium 330/88 after 21 days by micromethod; format: functional; settings: 330/88, 504 h; outline: as §2
[8] = test system: Mycobacterium tuberculosis; assay: Antimycobacterial activity against Mycobacterium tuberculosis H37Rv 331/88 after 14 days by micromethod; format: functional; settings: H37Rv 331/88, 336 h; outline: as §2
Staphylococcus aureus [9] = assay: Antibacterial activity against Staphylococcus aureus CCM 4516/08 after 48 hrs by broth microdilution method; format: functional; settings: CCM 4516/08, 48 h; outline: as §1
Mycobacterium kansasii [10] = assay: Antimycobacterial activity against Mycobacterium kansasii 6509/96 after 7 days by micromethod; format: functional; settings: 6509/96, 168 h; outline: as §2
[11] = test system: Staphylococcus epidermidis; assay: Antibacterial activity against Staphylococcus epidermidis H6966/08 after 48 hrs by broth microdilution method; format: functional; settings: H6966/08, 48 h; outline: as §1
Candida albicans [12] = assay: Antifungal activity against Candida albicans ATCC 44859 after 48 hrs by broth microdilution method; format: functional; settings: ATCC 44859, 48 h
Enterococcus sp. [13] = assay: Antibacterial activity against Enterococcus sp. J14365/08 after 24 hrs by broth microdilution method; format: functional; settings: J14365/08, 24 h; outline: as §1
Pichia kudriavzevii [14] = assay: Antifungal activity against Candida krusei E28 after 48 hrs by broth microdilution method; format: functional; settings: E28, 48 h
Trichosporon beigelii [15] = assay: Antifungal activity against Trichosporon beigelii 1188 after 24 hrs by broth microdilution method; format: functional; settings: Trichosporon beigelii, 1188, 24 h
Mycobacterium avium [16] = assay: Antimycobacterial activity against multidrug-resistant Mycobacterium avium 330/88 after 14 days by micromethod; format: functional; settings: 330/88, 336 h; outline: as §2
Mycobacterium kansasii [17] = assay: Antimycobacterial activity against Mycobacterium kansasii 6509/96 after 14 days by micromethod; format: functional; settings: 6509/96, 336 h; outline: as §2
Aspergillus fumigatus [18] = assay: Antifungal activity against Aspergillus fumigatus 231 after 24 hrs by broth microdilution method; format: functional; settings: Aspergillus fumigatus, 231, 24 h
[19] = test system: Mycobacterium tuberculosis; assay: Antimycobacterial activity against drug-sensitive Mycobacterium tuberculosis; format: functional
Staphylococcus aureus [20] = assay: Antibacterial activity against methicillin-resistant Staphylococcus aureus H5996/08 after 24 hrs by broth microdilution method; format: functional; settings: H5996/08, 24 h; outline: as §1
Candida tropicalis [21] = assay: Antifungal activity against Candida tropicalis 156 after 48 hrs by broth microdilution method; format: functional; settings: Candida tropicalis, 156, 48 h
Mycobacterium kansasii [22] = assay: Antimycobacterial activity against Mycobacterium kansasii; format: functional
Nakaseomyces glabratus [23] = assay: Antifungal activity against Candida glabrata 20/I after 24 hrs by broth microdilution method; format: functional
[24] = Selectivity index, ratio of IC50 for human PBMC to MIC for Mycobacterium tuberculosis H37Rv 331/88 after 14 days; format: functional
Outline: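 SI = PBMC IC50 (MTT cytotoxicity) divided by the MIC against the named M. tuberculosis strain. MIC taken after 14 days of incubation at 37 °C by the micromethod.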

Candida albicans [25] = assay: Antifungal activity against Candida albicans ATCC 44859 after 24 hrs by broth microdilution method; format: functional; settings: ATCC 44859, 24 h
Lichtheimia corymbifera [26] = assay: Antifungal activity against Absidia corymbifera 272 after 48 hrs by broth microdilution method; format: functional; settings: Lichtheimia corymbifera, 272, 48 h
Staphylococcus aureus [27] = assay: Antibacterial activity against methicillin-resistant Staphylococcus aureus H5996/08 after 48 hrs by broth microdilution method; format: functional; settings: H5996/08, 48 h; outline: as §1
PBMC = assay: Cytotoxicity against human PBMC after 24 hrs by MTT assay; format: cell-based
Outline: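 Human peripheral blood mononuclear cells in RPMI-1640 with 10% fetal calf serum, 2 mM L-glutamine and gentamicin, 37 °C, 5% CO2. Seeded at 1.5–2.0 × 10⁵ cells/well. After 24 h, treated overnight in serum-free medium. Viability by MTT (2 mg/mL, 4 h); formazan dissolved in DMSO; OD540 minus OD620. Cytotoxicity % = [1 − OD treated/OD control] × 100; IC50 from dose-response curves. Four parallels, two independent experiments.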

[28] = test system: Mycobacterium tuberculosis; assay: Antimycobacterial activity against Mycobacterium tuberculosis H37Rv 331/88 after 21 days by micromethod; format: functional; settings: H37Rv 331/88, 504 h; outline: as §2
Enterococcus sp. [29] = assay: Antibacterial activity against Enterococcus sp. J14365/08 after 48 hrs by broth microdilution method; format: functional; settings: J14365/08, 48 h; outline: as §1
Escherichia coli [30] = assay: Antibacterial activity against Escherichia coli CCM 4517 after 24 hrs by broth microdilution method; format: functional; settings: CCM 4517, 24 h; outline: as §1
Mycobacterium kansasii [31] = assay: Antimycobacterial activity against Mycobacterium kansasii 235/80 after 21 days by micromethod; format: functional; settings: 235/80, 504 h; outline: as §2
[32] = test system: Staphylococcus epidermidis; assay: Antibacterial activity against Staphylococcus epidermidis H6966/08 after 24 hrs by broth microdilution method; format: functional; settings: H6966/08, 24 h; outline: as §1
Candida tropicalis [33] = assay: Antifungal activity against Candida tropicalis 156 after 24 hrs by broth microdilution method; format: functional; settings: Candida tropicalis, 156, 24 h
Mycobacterium kansasii [34] = assay: Antimycobacterial activity against Mycobacterium kansasii 235/80 after 7 days by micromethod; format: functional; settings: 235/80, 168 h; outline: as §2
Mycobacterium kansasii [35] = assay: Antimycobacterial activity against Mycobacterium kansasii 6509/96 after 21 days by micromethod; format: functional; settings: 6509/96, 504 h; outline: as §2
Nakaseomyces glabratus [36] = assay: Antifungal activity against Candida glabrata 20/I after 48 hrs by broth microdilution method; format: functional
[37] = Lipophilicity, log P of the compound; format: physicochemical; settings: octanol/water
Aspergillus fumigatus [38] = assay: Antifungal activity against Aspergillus fumigatus 231 after 48 hrs by broth microdilution method; format: functional; settings: Aspergillus fumigatus, 231, 48 h
Mycobacterium avium [39] = assay: Antimycobacterial activity against Mycobacterium avium; format: functional
Pichia kudriavzevii [40] = assay: Antifungal activity against Candida krusei E28 after 24 hrs by broth microdilution method; format: functional; settings: E28, 24 h
[41] = test system: Trichophyton mentagrophytes; assay: Antifungal activity against Trichophyton mentagrophytes after 48 hrs by broth microdilution method; format: functional
[42] = test system: Trichophyton mentagrophytes; assay: Antifungal activity against Trichophyton mentagrophytes after 24 hrs by broth microdilution method; format: functional
Lichtheimia corymbifera [43] = assay: Antifungal activity against Absidia corymbifera 272 after 24 hrs by broth microdilution method; format: functional; settings: Lichtheimia corymbifera, 272, 24 h

CC(=O)N[C@@H](Cc1ccccc1)C(=O)Oc1ccc(Cl)cc1C(=O)Nc1ccc(C(F)(F)F)cc1
MIC (Trichosporon beigelii [1]): > 125 µM | MIC (Escherichia coli [2]): > 125 µM | MIC (Klebsiella pneumoniae [3]): > 125 µM | MIC (Mycobacterium kansasii [4]): 1 µM (≈ 0.505 µg/mL) | MIC (Staphylococcus aureus [5]): 0.98 µM (≈ 0.495 µg/mL) | MIC (Klebsiella pneumoniae [6]): > 125 µM | MIC (Mycobacterium avium [7]): 4 µM (≈ 2.02 µg/mL) | MIC [8]: 0.25 µM (≈ 0.126 µg/mL) | MIC (Staphylococcus aureus [9]): 1.95 µM (≈ 0.985 µg/mL) | MIC (Mycobacterium kansasii [10]): 1 µM (≈ 0.505 µg/mL) | MIC [11]: 3.9 µM (≈ 1.97 µg/mL) | MIC (Candida albicans [12]): > 125 µM | MIC (Enterococcus sp. [13]): 31.2 µM (≈ 15.8 µg/mL) | MIC (Pichia kudriavzevii [14]): > 125 µM | MIC (Trichosporon beigelii [15]): 125 µM (≈ 63.1 µg/mL) | MIC (Mycobacterium avium [16]): 4 µM (≈ 2.02 µg/mL) | MIC (Mycobacterium kansasii [17]): 2 µM (≈ 1.01 µg/mL) | MIC (Aspergillus fumigatus [18]): 125 µM (≈ 63.1 µg/mL) | MIC [19]: 1 µM (≈ 0.505 µg/mL) | MIC (Staphylococcus aureus [20]): 0.98 µM (≈ 0.495 µg/mL) | MIC (Candida tropicalis [21]): > 125 µM | MIC (Mycobacterium kansasii [22]): 1 µM (≈ 0.505 µg/mL) | MIC (Nakaseomyces glabratus [23]): > 125 µM | Selectivity Index [24]: 48.8 | MIC (Candida albicans [25]): > 125 µM | MIC (Lichtheimia corymbifera [26]): > 125 µM | MIC (Staphylococcus aureus [27]): 7.81 µM (≈ 3.94 µg/mL) | IC50 (PBMC): 12.2 µM | MIC [28]: 0.5 µM (≈ 0.252 µg/mL) | MIC (Enterococcus sp. [29]): > 125 µM | MIC (Escherichia coli [30]): > 125 µM | MIC (Mycobacterium kansasii [31]): 2 µM (≈ 1.01 µg/mL) | MIC [32]: 0.98 µM (≈ 0.495 µg/mL) | MIC (Candida tropicalis [33]): > 125 µM | MIC (Mycobacterium kansasii [34]): 0.5 µM (≈ 0.252 µg/mL) | MIC (Mycobacterium kansasii [35]): 2 µM (≈ 1.01 µg/mL) | MIC (Nakaseomyces glabratus [36]): > 125 µM | logP [37]: 4.92 | MIC (Aspergillus fumigatus [38]): > 125 µM | MIC (Mycobacterium avium [39]): 1 µM (≈ 0.505 µg/mL) | MIC (Pichia kudriavzevii [40]): 125 µM (≈ 63.1 µg/mL) | MIC [41]: > 125 µM | MIC [42]: 62.5 µM (≈ 31.6 µg/mL) | MIC (Lichtheimia corymbifera [43]): > 125 µM
